Experimental data of several laboratories.
Protocols differ between the studies behind these lines.
Organism: Staphylococcus aureus
Effect on: microbial growth

| Compound | method | strain | time | notes | MIC |
| --- | --- | --- | --- | --- | --- |
| C[n+]1c(/C=C/c2ccc(O)cc2)cc(/C=C2\Sc3ccccc3N2CCCN2CCCC2)c2ccccc21.[I-] | broth dilution | ATCCBAA44 | – | – | 32 µg/mL |
| O=C(O)c1cn(C2CC2)c2cc(N3CCNCC3)c(F)cc2c1=O | broth dilution | ATCC25923 | – | – | 0.49 µg/mL |
| O=C(CCCCCCCCCC[P+](c1ccccc1)(c1ccccc1)c1ccccc1)Nc1cc(O)c(O)c(O)c1.[Br-] | broth dilution | ATCC43300 MRSA | 18 h | – | 2 µg/mL |
| Brc1cccc(NCc2ccc(Oc3ccccn3)cc2)c1 | – | – | – | – | > 3.1 µg/mL |
| O=[N+]([O-])c1ccc(O)c2ncccc12 | broth dilution | ATCC29213 | – | – | 2 µg/mL |
| C/C=C(\C)c1cc(O)c(C)c(OC(=O)c2c(C)cc(O)c(Cl)c2O)c1 | broth dilution | 6917 | – | – | 32 µg/mL |
| COc1cccc(-c2nc3ccc(C)cc3[nH]2)c1 | broth dilution | ATCC29213 MSSA | – | – | 128 µg/mL |
| CCn1cc(C(=O)O)c(=O)c2cc(F)c(N3CCNCC3)cc21 | broth dilution | ATCC6538 | – | – | 2 µM |
| Cn1c(SCc2ccc(Cl)cc2)nnc1-c1cncc(C#Cc2ccccc2)c1 | – | MRSA | – | drug-resistant strain | ≥ 20 µg/mL |
| COC(=O)Nc1ccc(-c2nc(N3CCOCC3)c3cnn(C4CCN(Cc5cccnc5)CC4)c3n2)cc1 | – | NCTC8325 | – | – | > 30 µM |
| C=CC1(C)CC(OC(=O)CSc2nc3ccccc3s2)C2(C)C(C)CCC3(CCC(=O)C32)C(C)C1O (stereo not shown) | – | – | – | – | 0.5 µg/mL |
| CC(C)Oc1c(NC(=O)c2ccc(NC(=O)[C@H](CC(N)=O)NC(=O)c3ccc(NC(=O)c4cc(C#N)cn4C)cc3)cc2)ccc(C(=O)Nc2ccc(C(=O)O)cc2)c1O | – | ATCC29213 | – | – | 64 µg/mL |
| CCn1cc(C(=O)O)c(=O)c2cc(F)c(N3CCNCC3)cc21 | broth dilution | ATCC11632 | 18 h | – | < 5 µg/mL |
| O=C(O)c1cc(Br)c(O)c(Br)c1 | – | – | – | – | > 128 µg/mL |
| COC(=O)c1ccc2c(C(=Nc3ccc(N(C)C(=O)CN4CCN(C)CC4)cc3)c3ccccc3)c(O)[nH]c2c1 | – | NCTC8325 | – | – | > 30 µM |
| CC(C)Oc1c(NC(=O)c2ccc(NC(=O)[C@H](CC(N)=O)NC(=O)c3ccc(NC(=O)c4ccc(C#N)nc4)cc3)cc2)ccc(C(=O)Nc2ccc(C(=O)O)cc2)c1O | – | ATCC29213 | – | – | 64 µg/mL |
| C/C=C(\C)c1cc(OC(=O)c2c(C)c(Cl)c(O)c(Cl)c2O)c(C)c(O)c1C(=O)O | broth dilution | 6917 | – | – | > 64 µg/mL |
| Cc1cc(C)cc(NC(=O)Nc2ccc(N3CCCCC3)cc2)c1 | – | – | – | – | > 128 µg/mL |
| CN[C@H](CC(C)C)C(=O)N[C@H]1C(=O)N[C@@H](CC(N)=O)C(=O)N[C@H]2C(=O)N[C@H]3C(=O)N[C@H](C(=O)N[C@H](C(=O)O)c4cc(O)cc(O)c4-c4cc3ccc4O)[C@H](O)c3ccc(c(Cl)c3)Oc3cc2cc(c3O[C@@H]2O[C@H](CO)[C@@H](O)[C@H](O)[C@H]2O[C@H]2C[C@](C)(N)[C@H](O)[C@H](C)O2)Oc2ccc(cc2Cl)[C@H]1O | broth dilution | ATCC25923 | – | – | 0.98 µg/mL |
| CC(C)Oc1c(NC(=O)c2ccc(NC(=O)[C@H](CC(N)=O)NC(=O)c3ccc(NC(=O)c4ccc(C#N)c(F)c4)cc3)cc2)ccc(C(=O)Nc2ccc(C(=O)O)cc2)c1O | – | ATCC29213 | – | – | 2 µg/mL |

| Compound | method | strain | time | notes | MIC |
| --- | --- | --- | --- | --- | --- |
| CNc1cccc2cc(C(=O)NCCc3cccc(C(=O)O)c3)c(=O)[nH]c12 | – | ATCC29213 | – | – | > 64 µg/mL |
| C=CC(=O)Nc1cccc(Oc2nc(Nc3ccc(N4CCN(C)CC4)cc3OC)ncc2Cl)c1 | – | NCTC8325 | – | – | > 30 µM |
| Cc1ccc(NCc2ccc(Oc3ccccn3)cc2)cc1 | – | – | – | – | 1.8 µg/mL |
| Cc1ccc2nc(-c3c(F)cccc3Cl)[nH]c2c1 | broth dilution | ATCC29213 MSSA | – | – | 64 µg/mL |
| CC1=NN(CNC(=O)c2ccccc2)C(=O)C1=NNn1c(-c2ccccc2)nc2ccccc2c1=O | broth dilution | – | 24 h | – | 51.9 µM |
| COc1cc2nccc(Oc3ccc(NC(=O)Nc4cc(C)on4)c(Cl)c3)c2cc1OC | – | NCTC8325 | – | – | > 30 µM |
| CC(C)Oc1c(NC(=O)c2ccc(NC(=O)[C@H](CC(N)=O)NC(=O)c3cccc(-c4cccc(C#N)c4)c3)cc2)ccc(C(=O)Nc2ccc(C(=O)O)cc2)c1O | – | ATCC29213 | – | – | > 64 µg/mL |
| COc1c(C)c(OS(=O)(=O)c2ccc3ccccc3c2)c(C)c(O)c1C(=O)/C=C/c1ccccc1 | broth dilution | ATCC25923 | – | – | 2500 µg/mL |
| Cc1ccc(C)n1-c1ccc(-c2nnc(-c3ccc(Br)cc3)[nH]2)cc1 | broth dilution | ATCC11632 | 18 h | – | 1 µg/mL |
| C/C=C(\C)c1cc(OC(=O)c2c(O)c(C)c(O)c(Cl)c2/C(C)=C/C)c(C)c(O)c1C(=O)O | broth dilution | MRSA | – | – | 64 µg/mL |
| O=[N+]([O-])c1cnc2ccccc2c1O | – | – | – | – | > 128 µg/mL |
| Cc1ccc2nc(-c3ccc(Cl)cc3)n(Cc3ccccc3Cl)c2c1 | broth dilution | ATCC29213 MSSA | – | – | 64 µg/mL |
| C[C@@H](O)[C@H]1C(=O)N2C(C(=O)O)=C(SCCN=CN)C[C@H]12 | – | MRSA | – | – | 32 µg/mL |
| O=C(CCCCCC[P+](c1ccccc1)(c1ccccc1)c1ccccc1)Nc1cc(O)c(O)c(O)c1.[Br-] | broth dilution | ATCC43300 MRSA | 18 h | – | 32 µg/mL |
| CC[C@H]1OC(=O)[C@H](C)[C@@H](O[C@H]2C[C@@](C)(OC)[C@@H](O)[C@H](C)O2)[C@H](C)[C@@H](O[C@@H]2O[C@H](C)C[C@H](N(C)C)[C@H]2O)[C@](C)(O)C[C@@H](C)C(=O)[C@H](C)[C@@H](O)[C@]1(C)O | – | 147 | – | clinical isolate | 37.5 µM |
| CO[C@H]1/C=C/O[C@@]2(C)Oc3c(C)c(O)c4c(O)c(c(/C=N/N5CCN(C)CC5)c(O)c4c3C2=O)NC(=O)/C(C)=C\C=C\[C@H](C)[C@H](O)[C@@H](C)[C@@H](O)[C@@H](C)[C@H](OC(C)=O)[C@@H]1C | broth dilution | ATCCBAA44 | – | – | 2 µg/mL |
| Cc1ccc2nc(-c3ccc([N+](=O)[O-])cc3)n(Cc3ccccc3Cl)c2c1 | broth dilution | ATCC29213 MSSA | – | – | 32 µg/mL |
| CC(C)Oc1c(NC(=O)c2ccc(NC(=O)[C@H](CC(N)=O)NC(=O)c3cccc(NC(=O)c4ccc(C#N)cc4)c3)cc2)ccc(C(=O)Nc2ccc(C(=O)O)cc2)c1O | – | ATCC29213 | – | – | > 64 µg/mL |
| Cc1nc(N)sc1-c1ccnc(Nc2ccc(N3CCOCC3)cc2)n1 | – | NCTC8325 | – | – | > 30 µM |
| O=c1[nH]cc(F)c(=O)[nH]1 | broth dilution | – | 24 h | – | 1 µg/mL |

| Compound | method | strain | time | notes | MIC |
| --- | --- | --- | --- | --- | --- |
| COc1c(C)c(OC(C)=O)c(C)c(O)c1C(=O)/C=C/c1ccccc1 | broth dilution | ATCC25923 | – | – | 2500 µg/mL |
| CN(C)[C@@H]1C(O)=C(C(N)=O)C(=O)[C@@]2(O)C(O)=C3C(=O)c4c(O)cccc4[C@@](C)(O)[C@H]3C[C@@H]12 | – | 147 | – | clinical isolate | ≤ 0.1 µM |
| CC(C)Oc1c(NC(=O)c2ccc(NC(=O)[C@H](CC(N)=O)NC(=O)c3ccc(NC(=O)c4ccc5c(c4)COC5=O)cc3)cc2)ccc(C(=O)Nc2ccc(C(=O)O)cc2)c1O | – | ATCC29213 | – | – | 1 µg/mL |
| O=C(O)CN1C(=O)/C(=C/c2c3ccccc3c(-c3ccc(N(c4ccccc4)c4ccccc4)cc3)c3ccccc23)SC1=S | broth dilution | ATCC6538 | – | – | > 1000 µg/mL |
| C=CCn1c(-c2ccc(Cl)c(Cl)c2)nc2ccccc21 | broth dilution | ATCC29213 MSSA | – | – | 64 µg/mL |
| O=C1NC(=S)S/C1=C\c1ccc(-c2ccc(N(c3ccccc3)c3ccccc3)cc2)cc1 | broth dilution | ATCC25923 | – | – | 250 µg/mL |
| C=CCn1c(-c2ccc(Cl)cc2)nc2ccccc21 | broth dilution | ATCC29213 MSSA | – | – | 64 µg/mL |
| CNC(=O)c1ccccc1Sc1ccc2c(/C=C/c3ccccn3)n[nH]c2c1 | – | NCTC8325 | – | – | > 30 µM |
| O=C1NC(=S)S/C1=C\c1ccc(-c2ccc(N(c3ccccc3)c3ccccc3)cc2)c2ccccc12 | broth dilution | ATCC43300 | – | – | 1000 µg/mL |
| CC1(C)S[C@@H]2[C@H](NC(=O)[C@H](N)c3ccccc3)C(=O)N2[C@H]1C(=O)O | broth dilution | 6917 | – | – | 64 µg/mL |
| CC(=O)NC[C@H]1CN(c2ccc(N3CCOCC3)c(F)c2)C(=O)O1 | broth dilution | MRSA NRS382 USA100 | – | drug-resistant strain | 2 µg/mL |
| CNC(=O)c1cc(Oc2ccc(NC(=O)Nc3ccc(C)cc3)cc2)ccn1 | – | NCTC8325 | – | – | > 100 µM |
| C/C=C(\C)c1cc(O)c(C)c(OC(=O)c2c(C)c(Cl)c(O)c(Cl)c2O)c1 | broth dilution | 6917 | – | – | 8 µg/mL |
| Cc1ccc2nc(-c3ccc4c(c3)OCO4)[nH]c2c1 | broth dilution | ATCC29213 MSSA | – | – | 256 µg/mL |
| O=C1NN=C(N=Cc2ccc(O)c(O)c2)C1=NNn1c(-c2ccccc2)nc2ccccc2c1=O | broth dilution | – | 24 h | – | 107 µM |
| COc1cc2/c(=N/c3ccc(Br)cc3F)nc[nH]c2cc1OCC1CCN(C)CC1 | – | NCTC8325 | – | – | > 30 µM |
| c1ccc2c(-c3nc4ccccc4[nH]3)c3ccccc3cc2c1 | broth dilution | ATCC29213 MSSA | – | – | 32 µg/mL |
| C[C@@H](O)[C@H]1C(=O)N2C(C(=O)O)=C(S[C@@H]3CN[C@H](C(=O)N(C)C)C3)[C@H](C)[C@H]12 | broth dilution | – | 24 h | – | 0.0625 µg/mL |
